Source: ChEMBL document CHEMBL3603837, “Indole Glucocorticoid Receptor Antagonists Active in a Model of Dyslipidemia Act via a Unique Association with an Agonist Binding Site” (J Med Chem, 2015)
The source made the active and inactive calls. The rule behind the calls is not given here.

Experiments:
Syrian golden hamster [1] = experiment: Reduction in LDL level in high fat and high cholesterol diet fed Syrian golden hamster at 30 mg/kg, po qd for 14 days; type: functional; conditions: Mesocricetus auratus, 336 h
How it was run: (§1)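 Groups of Syrian golden hamsters (n = 6) kept on a high fat, high cholesterol diet for 14 days, dosed orally at 30 mg/kg once daily. Plasma HDL and LDL compared against untreated HFHC controls; mean with standard errors.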

[2] = biological target: T1, Estrogen receptor (Homo sapiens) (UniProt P03372); experiment: Binding affinity to human estrogen receptor expressed in HEK293 cells by scintillation counting based radioligand competition binding assay; type: cell-based
T1 sequence (whole entry): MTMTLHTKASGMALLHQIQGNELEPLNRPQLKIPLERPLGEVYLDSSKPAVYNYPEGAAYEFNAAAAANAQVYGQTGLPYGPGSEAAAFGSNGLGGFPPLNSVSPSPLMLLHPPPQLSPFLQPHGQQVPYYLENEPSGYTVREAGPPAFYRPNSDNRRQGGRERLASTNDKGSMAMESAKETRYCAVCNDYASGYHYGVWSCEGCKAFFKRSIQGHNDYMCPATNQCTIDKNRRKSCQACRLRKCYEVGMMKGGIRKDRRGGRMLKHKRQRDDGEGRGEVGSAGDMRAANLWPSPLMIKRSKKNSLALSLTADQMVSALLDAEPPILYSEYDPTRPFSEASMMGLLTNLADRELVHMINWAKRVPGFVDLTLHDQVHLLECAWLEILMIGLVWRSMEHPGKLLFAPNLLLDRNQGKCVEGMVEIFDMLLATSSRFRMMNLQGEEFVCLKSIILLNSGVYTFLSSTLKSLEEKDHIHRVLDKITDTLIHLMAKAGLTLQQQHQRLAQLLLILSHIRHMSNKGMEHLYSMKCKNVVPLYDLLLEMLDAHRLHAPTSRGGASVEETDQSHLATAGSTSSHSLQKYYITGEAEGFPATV

Syrian golden hamster [3] = experiment: Increase in HDL level in high fat and high cholesterol diet fed Syrian golden hamster at 30 mg/kg, po qd for 14 days; type: functional, Mesocricetus auratus; how it was run: as §1
[4] = biological target: T2, Glucocorticoid receptor (Homo sapiens) (UniProt P04150); experiment: Displacement of [3H]-dexamethasone from human glucocorticoid receptor expressed in HEK293 cells at 10 uM by scintillation counting based radioligand competition binding assay; type: cell-based
T2 sequence (whole entry): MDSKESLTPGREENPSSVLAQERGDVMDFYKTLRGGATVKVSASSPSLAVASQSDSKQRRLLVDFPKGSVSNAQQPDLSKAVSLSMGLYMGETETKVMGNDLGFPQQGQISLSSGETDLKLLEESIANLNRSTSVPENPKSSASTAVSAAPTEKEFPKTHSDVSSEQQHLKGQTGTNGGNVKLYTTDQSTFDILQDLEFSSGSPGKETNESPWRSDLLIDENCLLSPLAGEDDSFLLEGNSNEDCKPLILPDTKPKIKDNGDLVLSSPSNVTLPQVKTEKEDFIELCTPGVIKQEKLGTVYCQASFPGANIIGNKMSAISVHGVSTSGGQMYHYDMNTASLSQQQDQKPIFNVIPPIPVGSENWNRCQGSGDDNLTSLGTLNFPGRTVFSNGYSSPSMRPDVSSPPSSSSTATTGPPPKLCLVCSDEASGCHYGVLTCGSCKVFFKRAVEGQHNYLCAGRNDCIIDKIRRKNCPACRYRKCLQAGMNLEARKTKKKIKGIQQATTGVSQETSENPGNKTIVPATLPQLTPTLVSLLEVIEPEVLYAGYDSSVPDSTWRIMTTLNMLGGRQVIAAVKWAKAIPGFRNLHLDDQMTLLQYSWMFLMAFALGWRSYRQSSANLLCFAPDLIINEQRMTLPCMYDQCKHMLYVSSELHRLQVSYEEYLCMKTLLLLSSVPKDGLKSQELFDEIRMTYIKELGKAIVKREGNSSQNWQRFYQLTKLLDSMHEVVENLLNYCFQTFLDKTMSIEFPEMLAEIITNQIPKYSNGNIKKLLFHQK
How it was run: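 Competition binding with 0.3 nM [3H]-dexamethasone and 20 μg 293-GR lysate per well; nonspecific binding defined with 0.5 μM dexamethasone. Incubated overnight at 4 °C, free ligand removed with charcoal–dextran, then scintillation counting. Percent inhibition at 10 μM was calculated.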

[5] = biological target: T3, Mineralocorticoid receptor (Homo sapiens, UniProt P08235); experiment: biochemical
T3 sequence (P08235 whole entry): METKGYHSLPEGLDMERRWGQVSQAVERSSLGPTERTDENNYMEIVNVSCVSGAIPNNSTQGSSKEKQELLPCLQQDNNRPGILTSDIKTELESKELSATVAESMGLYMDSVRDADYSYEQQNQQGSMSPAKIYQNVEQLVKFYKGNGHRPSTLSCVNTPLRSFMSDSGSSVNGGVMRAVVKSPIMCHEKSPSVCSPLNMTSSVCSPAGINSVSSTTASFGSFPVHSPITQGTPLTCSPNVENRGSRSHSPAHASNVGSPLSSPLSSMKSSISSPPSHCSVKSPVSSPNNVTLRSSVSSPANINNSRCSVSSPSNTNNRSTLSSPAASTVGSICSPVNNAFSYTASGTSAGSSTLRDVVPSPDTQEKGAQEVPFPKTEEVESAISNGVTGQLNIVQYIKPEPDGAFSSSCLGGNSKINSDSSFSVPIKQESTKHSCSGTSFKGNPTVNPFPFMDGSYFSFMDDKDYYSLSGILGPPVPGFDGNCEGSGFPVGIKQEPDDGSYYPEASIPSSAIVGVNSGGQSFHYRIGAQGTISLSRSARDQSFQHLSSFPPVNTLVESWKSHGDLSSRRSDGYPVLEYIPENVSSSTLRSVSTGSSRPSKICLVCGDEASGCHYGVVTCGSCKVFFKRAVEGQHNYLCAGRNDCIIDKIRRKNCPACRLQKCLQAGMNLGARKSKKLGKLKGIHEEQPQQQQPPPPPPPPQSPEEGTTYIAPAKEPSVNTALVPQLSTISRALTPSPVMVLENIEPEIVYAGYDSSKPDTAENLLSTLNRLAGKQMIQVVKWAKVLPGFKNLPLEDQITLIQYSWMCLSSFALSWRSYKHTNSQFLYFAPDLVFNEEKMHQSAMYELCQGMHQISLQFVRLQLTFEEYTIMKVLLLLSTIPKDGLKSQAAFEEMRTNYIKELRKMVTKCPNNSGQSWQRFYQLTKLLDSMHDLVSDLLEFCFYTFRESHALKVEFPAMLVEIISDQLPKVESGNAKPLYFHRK

Androgen receptor = biological target: T4, Androgen receptor (Homo sapiens, UniProt P10275); experiment: biochemical
T4 sequence (P10275 whole entry): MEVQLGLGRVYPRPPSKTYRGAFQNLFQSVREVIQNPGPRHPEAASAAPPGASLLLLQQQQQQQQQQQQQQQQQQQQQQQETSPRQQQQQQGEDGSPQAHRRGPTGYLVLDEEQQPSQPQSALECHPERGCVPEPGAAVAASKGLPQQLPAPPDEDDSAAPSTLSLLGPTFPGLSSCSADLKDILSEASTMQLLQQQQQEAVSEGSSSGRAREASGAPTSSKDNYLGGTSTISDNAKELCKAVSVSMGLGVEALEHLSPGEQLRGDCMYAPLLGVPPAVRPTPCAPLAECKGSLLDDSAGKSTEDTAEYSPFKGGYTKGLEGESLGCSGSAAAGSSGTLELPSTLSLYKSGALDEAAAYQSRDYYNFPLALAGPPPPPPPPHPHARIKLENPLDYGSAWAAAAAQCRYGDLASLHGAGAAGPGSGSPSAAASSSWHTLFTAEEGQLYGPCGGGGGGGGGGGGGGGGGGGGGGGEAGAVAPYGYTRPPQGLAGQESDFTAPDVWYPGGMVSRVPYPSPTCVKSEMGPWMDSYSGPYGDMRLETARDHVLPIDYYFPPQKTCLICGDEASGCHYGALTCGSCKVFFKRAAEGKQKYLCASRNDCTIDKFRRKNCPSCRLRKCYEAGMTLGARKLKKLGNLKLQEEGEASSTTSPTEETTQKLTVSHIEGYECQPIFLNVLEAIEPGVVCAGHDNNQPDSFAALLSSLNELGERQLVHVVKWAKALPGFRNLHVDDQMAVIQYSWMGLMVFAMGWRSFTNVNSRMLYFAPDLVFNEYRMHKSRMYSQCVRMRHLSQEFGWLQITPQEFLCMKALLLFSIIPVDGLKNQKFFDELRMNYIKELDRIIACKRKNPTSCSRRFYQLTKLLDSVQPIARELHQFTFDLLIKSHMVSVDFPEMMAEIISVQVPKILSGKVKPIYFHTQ

SMILES | Activity [2] | Activity [4] | Ki [5] [µM] | Ki (Androgen receptor) [µM] | inhibition in vivo at 30 mg/kg (Syrian golden hamster [1]) [%] | Activity (Syrian golden hamster [3]) [%]
CC#C[C@]1(O)CC[C@H]2[C@@H]3CCC4=CC(=O)CCC4=C3[C@@H](c3ccc(N(C)C)cc3)C[C@@]21C [MIFEPRISTONE] | inactive |  |  |  | 43 | 35
Cc1[nH]c2ccccc2c1-c1ccccc1 | inactive | inactive |  |  |  | 

Second part, led by results:

Activity [2] | Activity [4] | Ki [5] [µM] | Ki (Androgen receptor) [µM] | SMILES | inhibition in vivo at 30 mg/kg (Syrian golden hamster [1]) [%] | Activity (Syrian golden hamster [3]) [%]
inactive |  |  |  | COc1ccc(-c2c[nH]c3c(NS(C)(=O)=O)cccc23)cc1F |  | 
inactive | inactive |  |  | COc1cc(F)ccc1-c1c(CN(C)Cc2ccccc2)[nH]c2c([N+](=O)[O-])cc(C(C)C)cc12 |  | 
inactive |  | 6.53 | 6.12 | COc1ccc(F)cc1-c1c[nH]c2c(NC(C)=O)cccc12 |  | 
